Experimental data: ChEMBL document CHEMBL1127846, “Influence of amine substituents on 5-HT2A versus 5-HT2C binding of phenylalkyl- and indolylalkylamines” (J Med Chem, 1994)

How the values were obtained:
[1] = molecular target: T1, 5-hydroxytryptamine receptor 2A (Homo sapiens, UniProt P28223); assay: Affinity against 5-hydroxytryptamine 2A receptor (D) labeled with [125I]DOI.
[2] = molecular target: T1, 5-hydroxytryptamine receptor 2A; assay: Affinity against 5-hydroxytryptamine 2A receptor (K) labeled with [3H]ketanserin.
[3] = molecular target: T2, 5-hydroxytryptamine receptor 2C (Rattus norvegicus, UniProt P08909); assay: Affinity against 5-hydroxytryptamine 2C receptor in J1 cells transfected with the rat 5-HT2C gene labeled with [3H]mesulergine.; format: cell-based
T2 sequence (P08909 whole entry): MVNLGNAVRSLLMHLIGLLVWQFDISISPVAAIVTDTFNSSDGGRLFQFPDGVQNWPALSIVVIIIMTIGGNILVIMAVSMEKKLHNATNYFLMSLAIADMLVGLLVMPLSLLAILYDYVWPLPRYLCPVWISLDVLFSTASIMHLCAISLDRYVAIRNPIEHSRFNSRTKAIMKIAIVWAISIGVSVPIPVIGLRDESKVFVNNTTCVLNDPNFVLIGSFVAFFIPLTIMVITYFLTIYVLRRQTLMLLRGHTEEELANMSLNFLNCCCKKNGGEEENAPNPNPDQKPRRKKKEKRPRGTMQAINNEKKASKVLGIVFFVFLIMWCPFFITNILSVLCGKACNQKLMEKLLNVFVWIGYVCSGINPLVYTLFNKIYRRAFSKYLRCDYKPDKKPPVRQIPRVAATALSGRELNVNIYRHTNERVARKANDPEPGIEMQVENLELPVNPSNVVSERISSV
In short: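 Homogenates of J1 cells carrying the rat 5-HT1C (5-HT2C) gene, labeled with [3H]mesulergine. Competing drug and radioligand incubated at 37 °C for 30 min, then filtered through glass-fiber filters and counted by liquid scintillation. Ki given as mean and SEM of at least two experiments, each done in triplicate.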

[4] = The compound evaluated for its receptor selectivity 5-HT2C receptors versus [125I]- DOI- labeled receptors
[5] = Receptor selectivity [3H]- ketanserin-labeled receptors versus [125I]- DOI-labeled receptors.
[6] = The compound evaluated for its receptor selectivity at [125I]- DOI- labeled receptors versus [3H]- ketanserin- labeled receptors,
In short: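 […] 5-HT2A receptors expressed in transfected GF6 cells, labeled in separate assays with [3H]ketanserin or [125I]DOI. Homogenates were incubated with radioligand and competing drug for 30 min at 37 °C, then filtered through glass-fiber filters and counted by liquid scintillation. Ki values are the mean and SEM of at least two experiments, each run in triplicate.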

T1 sequence (P28223 whole entry): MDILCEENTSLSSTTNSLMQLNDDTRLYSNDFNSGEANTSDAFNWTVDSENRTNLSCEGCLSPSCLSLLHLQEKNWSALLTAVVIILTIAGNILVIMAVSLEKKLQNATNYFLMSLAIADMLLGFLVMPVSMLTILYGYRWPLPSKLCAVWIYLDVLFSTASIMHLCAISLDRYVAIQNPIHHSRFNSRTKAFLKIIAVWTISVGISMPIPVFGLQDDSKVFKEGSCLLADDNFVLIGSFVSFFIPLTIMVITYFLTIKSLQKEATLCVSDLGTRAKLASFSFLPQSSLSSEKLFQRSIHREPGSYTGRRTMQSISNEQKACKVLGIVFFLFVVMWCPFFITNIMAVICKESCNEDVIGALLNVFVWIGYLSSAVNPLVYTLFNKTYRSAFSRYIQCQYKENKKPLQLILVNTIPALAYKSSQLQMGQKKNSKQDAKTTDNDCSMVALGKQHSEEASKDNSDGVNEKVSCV

| Compound | Ki [1] [µM] | Ki [2] [µM] | Ki [3] [µM] | Ratio [4] | Ratio [5] | Ratio [6] |
| --- | --- | --- | --- | --- | --- | --- |
| COc1cc(CCN)c(OC)cc1Br | 0.001 | 0.034 | – | – | – | – |
| COc1ccc2[nH]cc(CCNCc3ccc(Br)cc3)c2c1 | 0.0001 | 0.0052 | 0.1 | 1000 | 52 | – |
| COc1cc(CCNCCCCc2ccccc2)c(OC)cc1Br | 0.027 | 0.1 | 0.695 | 26 | 4 | – |
| COc1cc(CCNCc2ccc(C)cc2)c(OC)cc1Br | 0.014 | 0.023 | 0.225 | 16 | 2 | – |
| COc1cc(CCNCc2ccc([N+](=O)[O-])cc2)c(OC)cc1Br | 0.058 | 0.29 | 1.22 | 21 | 5 | – |
| COc1ccc2[nH]cc(CCNCc3ccc(Cl)cc3)c2c1 | 0.105 | 0.565 | 4.39 | 42 | 5 | – |
| COc1cc(CCNCc2ccc(Br)cc2)c(OC)cc1Br | 0.0004 | 0.0016 | 0.048 | 120 | 4 | – |
| CCNCCc1cc(OC)c(Br)cc1OC | 0.04 | 0.33 | 1.93 | 48 | 8 | – |
| COc1cc(CCNCc2ccc(I)cc2)c(OC)cc1Br | 0.0004 | 0.022 | 0.165 | 410 | 55 | – |
| COc1cc(CCNCc2ccc(Cl)cc2)c(OC)cc1Br | 0.015 | 0.11 | 0.715 | 48 | 7 | – |
| COc1ccc2[nH]cc(CCNCc3ccc([N+](=O)[O-])cc3)c2c1 | 0.14 | 4.26 | 9.97 | 70 | 30 | – |
| COc1ccc2[nH]cc(CCNCCCc3ccccc3)c2c1 | 0.01 | 0.05 | 0.165 | 16 | 5 | – |
| COc1ccc2[nH]cc(CCNCc3ccc(F)cc3)c2c1 | 0.04 | 0.48 | 3.53 | 88 | 10 | – |
| COc1ccc2[nH]cc(CCNCc3ccc(I)cc3)c2c1 | 0.12 | 0.4 | 1.77 | 15 | 3 | – |
| COc1cc(CCNCCCc2ccccc2)c(OC)cc1Br | 0.023 | 0.084 | 0.31 | 13 | 4 | – |
| CNCCc1cc(OC)c(Br)cc1OC | 0.0029 | 0.38 | 0.1 | 34 | 130 | – |
| CCNCCc1c[nH]c2ccc(OC)cc12 | 0.0072 | 0.93 | 2.68 | – | – | 130 |
| CNCCc1c[nH]c2ccc(OC)cc12 | 0.0041 | 0.45 | 0.84 | – | – | 110 |
| COc1ccc2[nH]cc(CCN3CCCCC3)c2c1 | 0.23 | 0.16 | > 10 | – | – | – |
| COc1cc(CCN2CCCCC2)c(OC)cc1Br | 0.154 | 0.895 | 2.53 | 16 | 6 | – |
| COc1ccc2[nH]cc(CCNCCCCc3ccccc3)c2c1 | 0.013 | 0.022 | 1.5 | 115 | 2 | – |
| COc1ccc(CNCCc2cc(OC)c(Br)cc2OC)cc1 | 0.013 | 0.016 | 0.215 | 17 | 1 | – |
| COc1cc(CCNCc2ccccc2)c(OC)cc1Br | 0.0003 | 0.016 | 0.09 | 300 | 53 | – |
| COc1ccc(CNCCc2c[nH]c3ccc(OC)cc23)cc1 | 0.016 | 0.1 | 1.18 | 74 | 6 | – |
| COc1ccc2[nH]cc(CCNCc3ccc(N)cc3)c2c1 | 0.105 | 0.475 | 6.7 | 64 | 5 | – |
| COc1cc(CCNCc2ccc(N)cc2)c(OC)cc1Br | 0.016 | 0.05 | 1.02 | 64 | 3 | – |
| COc1cc(CCN(C)C)c(OC)cc1Br | 0.016 | 0.42 | 0.48 | 30 | 26 | – |
| COc1cc(CCNCc2ccc(F)cc2)c(OC)cc1Br | 0.0034 | 0.03 | 0.36 | 80 | 7 | – |
| COc1ccc2[nH]cc(CCNCc3ccccc3)c2c1 | 0.0053 | 0.055 | 0.37 | 70 | 10 | – |
| COc1ccc2[nH]cc(CCNCc3ccc(C)cc3)c2c1 | 0.03 | 0.11 | 1.23 | 40 | 4 | – |
